Source: PubChem BioAssay (several laboratories)
STAT1 act – STAT1 signaling activators, primary screen, cell-based, HTS, luciferase reporter; hit rate 2.6% among 200,000; activation (% of control), % at 5.5 µM; NIH 3T3 STAT1-luciferase reporter, IFN-gamma, luminescence; 100% = IFN-gamma alone, no compound;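 active means activation above the screen-wide mean activation plus 3 SD, cut at about 130% in these data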;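 further: raw ratio to IFN-gamma control signal so 100% means no change and 0% no light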
FLuc stim CS – FLuc activators, initial screening, artefact control for FLuc-dependent activation tests, biochemical, ATPlite luminescence | activation factor at 10 µM | AID 1027, 2008 | ATPlite luciferase biochemical, 10 min; 0 = ATP-free wells, 1 = DMSO control | Luciferin 4-monooxygenase (Photinus pyralis), P08659 | 200,000 tested, under 10 active;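 active means luciferase activation factor, scaled between plate controls, of at least 2 with compound at 10 µM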
Target sequence (P08659 whole entry, looked up): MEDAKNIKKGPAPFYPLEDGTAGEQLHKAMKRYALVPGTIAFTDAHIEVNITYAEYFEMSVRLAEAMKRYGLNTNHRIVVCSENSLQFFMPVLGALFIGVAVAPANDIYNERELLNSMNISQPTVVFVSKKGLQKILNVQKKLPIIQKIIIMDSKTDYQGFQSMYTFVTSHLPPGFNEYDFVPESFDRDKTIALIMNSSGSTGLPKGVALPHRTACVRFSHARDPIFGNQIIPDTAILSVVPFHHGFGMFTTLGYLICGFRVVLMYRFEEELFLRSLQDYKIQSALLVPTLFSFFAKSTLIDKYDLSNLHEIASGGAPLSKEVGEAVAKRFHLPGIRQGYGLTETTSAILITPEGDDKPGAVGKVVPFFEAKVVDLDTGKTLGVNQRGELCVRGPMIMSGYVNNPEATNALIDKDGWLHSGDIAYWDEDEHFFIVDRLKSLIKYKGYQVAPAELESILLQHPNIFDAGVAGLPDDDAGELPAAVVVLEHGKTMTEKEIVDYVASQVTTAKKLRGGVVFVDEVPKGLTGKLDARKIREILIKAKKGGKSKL
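test system = cell-free luciferase reagent | medium = PBS as buffer for the ATP substrate | dosing = test compounds dosed from 2 mM stocks in 100% DMSO | incubation = 10 min at ambient temperature | detection = luminescence measurement of luciferase light output | benchmarks = low control with PBS replacing ATP, high control enzyme plus ATP without compound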
APP 5UTR inh – inhibitors of APP translation via 5'UTR reporter, primary screen, APP 5'UTR luciferase, SH-SY5Y cells; SH-SY5Y APP 5'UTR-luciferase reporter, luminescence; AID 1285, 2008; inhibition, % at 2 µM; hit rate 0.82% among 190,000;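 active means inhibition above a set limit, derived from the sample mean plus 3 SD, cut at about 45% in these data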
FLuc inhib CS – firefly luciferase enzyme inhibitors, primary screen, artefact control for luciferase-based inhibitor screens, biochemical, luminescence, ATPLite. 10 min. hit rate 1.5% among 200,000. AID 1006, 2008. inhibition, % at 10 µM;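 active means inhibition above about 50% when tested at 10 µM, limit read from the data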
APP 5'UTR act – activators of APP 5'UTR luciferase reporter, primary screen, SH-SY5Y cells | activation, % at 2 µM | SH-SY5Y APP 5'UTR luciferase reporter, luminescence; zero percent = DMSO vehicle wells | hit rate 1% among 190,000;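 active means activation above a set limit, based on mean plus 3 SD of controls, cut at about 140% in these data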
NF-kB neuron act – activators of NF-kB expression in neurons, primary screen, cell-based, HTS | human neuronal cells, NF-kB reporter expression; hits give high values | fold change at 12.5 µM | hit rate 1.6% among 190,000; in the data active means fold change above about 3.3
The depositor's hits bear a star; x = no result given. In the library only some 4.8% were active in any assay of this set; here they are far more common.

SMILES	STAT1 act	FLuc stim CS	APP 5UTR inh	FLuc inhib CS	APP 5'UTR act	NF-kB neuron act
Cc1cccc(C(=O)N2CCN(c3ncnc4c3cnn4-c3ccccc3)CC2)c1	91	1.1	2	-6	-2	0.57
c1ccc(C2=NNC(=NC3CC3)SC2)cc1	76	0.4	-22	62*	22	2.2
CC(=O)c1ccc(NC(=O)C2C3C=CC(C3=C(c3ccccc3)c3ccccc3)C2C(=O)O)cc1 (configuration not stated)	96	1.1	-29	-6	29	1.1
Cc1nn(C)cc1/C=C/C(=O)c1cccs1	116	0.4	-126	63*	126	6.3*
COc1cccc2cc(C(=O)c3ccccc3)oc12	137*	0.6	-119	42	119	2.5
N/C(=N\OC(=O)c1ccccc1[N+](=O)[O-])c1ccccn1	94	0.3	-104	69*	104	3.9*
OCCN(CCO)c1ncnc2c1oc1ccc(Br)cc12	98	1	14	-2	-14	1.1
Cn1cnc2cc(NC(=O)c3ccc(Cl)cc3)ccc21	140*	0.8	-89	20	89	5*
COc1cc(OC)c(N2CC34C=CC(O3)C(C(=O)O)C4C2=O)cc1Cl (configuration not stated)	102	1.1	-21	-5	21	1.4
CCOC(=O)Cc1csc(NC(NC(=O)OCC)(C(=O)OCC)C(F)(F)F)n1 (configuration not stated)	92	x	11	x	-11	1.2
CN(C(=O)c1cccc(Nc2ccc(-c3ccc4c(c3)OCCO4)nn2)c1)C1CCCCC1	124	0.2	-95	77*	95	1.9
Nc1ncnc2c1ncn2CCN1CCCCC1	97	1	-15	-4	15	1.1
COc1ccc(C(NC(=O)C2CCCCC2)c2c(O)ccc3ccccc23)cc1 (configuration not stated)	89	1.1	20	-9	-20	1.3
Nc1nc(CSc2ccccn2)nc(Nc2ccccc2)n1	148*	1	-134	3	134	4.7*
Cc1ccc(S(=O)(=O)Oc2ccccc2/C=N/NC(N)=S)cc1	108	1	91*	-2	-91	0.83
COC(=O)c1sccc1-n1cccc1C(=O)C(=O)Nc1ccc(F)cc1	93	1	-9	-1	9	0.91
COc1ccccc1C1c2c(oc3ccc(Cl)cc3c2=O)C(=O)N1c1cc(C)on1 (configuration not stated)	97	x	14	x	-14	x
Cc1ccc(-c2csc(C(C#N)=C3CCCC3)n2)cc1	125	0.7	-23	32	23	3.2
Cc1ccc(C(=O)COC(=O)c2ccccc2NC(=O)c2ccccc2)cc1[N+](=O)[O-]	104	1	0	-4	1	0.84
Cc1ccc(-c2nc(N/N=C/c3ccccc3[N+](=O)[O-])c3ccccc3n2)cc1	124	0.4	-19	64*	19	1.1
Cc1csc(NC(=O)c2cc3c(s2)-c2ccccc2OC3)n1	139*	0.9	-112	6	112	2
CN(C)S(=O)(=O)c1cccc(C(=O)NCCc2ccccc2)c1	134*	0.7	-156	28	156*	2.5
O=C1c2ccccc2C(=O)C1c1nccc2ccccc12	123	0.1	-100	90*	100	3.6*
CCCCNC(=O)C1CC(c2cccc([N+](=O)[O-])c2)=NO1 (configuration not stated)	140*	1.1	-50	-6	50	3.5*
Cc1ccccc1-c1nn(-c2ccc(F)cc2F)cc1CNC1CC1	94	1	-11	-5	11	x
SMILES	STAT1 act	FLuc stim CS	APP 5UTR inh	FLuc inhib CS	APP 5'UTR act	NF-kB neuron act
COC(=O)c1sccc1NC(=S)N1CCN(c2cccc(C)c2C)CC1	101	1.1	8	-7	-8	0.96
Cc1ccc(C(=O)NCCn2ccc3ccccc32)cc1[N+](=O)[O-]	111	1.1	3	-6	-3	1.3
Cc1ccc(C(=O)Nc2cnc3ccccc3c2)cc1	16	0.1	31	89*	-31	0.71
Cn1c(NC(=O)c2cccnc2)nc2ccccc21	148*	0.8	-74	21	74	2.2
Cc1ccccc1CSc1nccn1-c1ccccc1	107	1	-1	-2	1	1
Cc1csc2nc(CSc3nc4ccccc4o3)cn12	120	0.9	-72	9	72	2
O=C(NCc1ccco1)c1cccc(NS(=O)(=O)c2ccccc2F)c1	97	1.1	1	-6	-1	0.9
CCN1C(=O)S/C(=C\c2ccc(N3CCOCC3)cc2C)C1=O	144*	0.6	-34	40	34	1.4
Cc1ccc(C2=NN(S(=O)(=O)c3ccccc3)C(c3ccccc3O)C2)cc1 (configuration not stated)	104	1	-12	-2	12	1.4
COc1cc(/C=N/N2C(=O)c3ccccc3C2=O)ccc1O	93	0.4	-6	57*	6	1.1
Cc1cc(C)n(CCN(C)C(=O)CCc2nnc(CCC3CCCCC3)o2)n1	140*	1.1	-70	-8	70	3.1
O=Nc1ccc(NOC(=O)c2ccc(Br)cc2)cc1	98	0.1	-5	87*	5	1.1
O=C1C2C3CCC(C3)C2C(=O)N1Cc1ccco1 (configuration not stated)	108	1	-2	-3	2	1
C(=N\Nc1nc2ccccc2s1)/c1cccs1	146*	0.5	-212	48	212*	7.1*
CCOC(=O)N1CCC(NC(=O)CCc2nc(-c3ccc(C)cc3)no2)CC1	98	1	-6	4	6	1.1
CC(C)=CC(=O)Nc1nnc(C(C)C)s1	145*	1	-100	-3	100	2.7
COc1ccc(/C=C/C(=O)c2ccc(O)cc2)cc1	112	0.2	-48	75*	49	2.6
c1ccc(-c2nccc(-c3ccc4c(c3)OCO4)n2)cc1	134*	1	-47	3	47	2
CCNc1ccc(S(=O)(=O)N(C)C)cc1NCC(=O)Nc1ccccc1Cl	91	1.1	10	-8	-10	1
Cc1ccc(C(=O)Nc2nc3ccccc3c(=O)s2)cc1	125	0.2	-82	80*	82	3.2
CCOC(=O)CSc1nc2ccc(N3CCOCC3)cc2c(=O)n1Cc1ccccc1	114	1	78*	-3	-78	1.2
Cn1ncc(N=Cc2c(O)ccc3ccccc23)c1C(=O)Nc1cccc(Cl)c1	99	1	7	-2	-7	1.3
COc1ccc(CNC(=O)/C(C#N)=C2\N=C(NC(=O)c3cccs3)c3ccccc32)cc1	106	1.1	5	-6	-5	0.47
CCC1CCCCN1C(=O)c1ccc(OC2CCN(C(=O)C3CC3)CC2)cc1 (configuration not stated)	96	1.1	-1	-7	1	x
